# Laboratory results: ChEMBL document CHEMBL4325889, “Natural products hybrids: 3,5,4'-Trimethoxystilbene-5,6,7-trimethoxyflavone chimeric analogs as potential cytotoxic agents against diverse human cancer cells” (Eur J Med Chem, 2019)
# Columns and labels:
# Assay type in all cases: functional
# RXF 393 = experiment: Growth inhibition of human RXF393 cells at 10 uM after 48 hrs by SRB assay relative to control; conditions: RXF 393, 48 h, read-out: GI
# In short: (§1)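 Screened at the National Cancer Institute by the standard NCI protocol using the sulforhodamine B assay, which measures cellular protein. Single dose of 10 µM. Result is percent growth inhibition; values above 100% mean cell number fell below the initial population. Values are the average of duplicates.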
# ACHN = experiment: Growth inhibition of human ACHN cells at 10 uM after 48 hrs by SRB assay relative to control; conditions: read-out: GI; in short: as §1
# Malme-3M = experiment: Growth inhibition of human MALME-3M cells at 10 uM after 48 hrs by SRB assay relative to control; conditions: read-out: GI; in short: as §1
# UACC-257 = experiment: Growth inhibition of human UACC257 cells at 10 uM after 48 hrs by SRB assay relative to control; conditions: UACC-257, 48 h, read-out: GI
# In short: (§2)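 NCI screen against its human cancer cell line panel by the standard NCI protocol, SRB protein stain. Single dose of 10 μM. Percent growth inhibition versus control; values above 100% mean the cell population fell below the starting number. Each value is the mean of duplicates.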
# SNB-75 = experiment: Growth inhibition of human SNB75 cells at 10 uM after 48 hrs by SRB assay relative to control; conditions: SNB-75, 48 h, read-out: GI; in short: as §2
# Hs-578T = experiment: Growth inhibition of human Hs 578T cells at 10 uM after 48 hrs by SRB assay relative to control; conditions: read-out: GI; in short: as §1
# HCT-15 = experiment: Growth inhibition of human HCT15 cells at 10 uM after 48 hrs by SRB assay relative to control; conditions: HCT-15, 48 h, read-out: GI; in short: as §1
# K562 = experiment: Growth inhibition of human K562 cells at 10 uM after 48 hrs by SRB assay relative to control; conditions: K562, 48 h, read-out: GI; in short: as §1
# RPMI-8226 = experiment: Growth inhibition of human RPMI8226 cells at 10 uM after 48 hrs by SRB assay relative to control; conditions: RPMI-8226, 48 h, read-out: GI; in short: as §1
# TK-10 = experiment: Growth inhibition of human TK10 cells at 10 uM after 48 hrs by SRB assay relative to control; conditions: TK-10, 48 h, read-out: GI; in short: as §2
# NCI-H460 = experiment: Growth inhibition of human NCI-H460 cells at 10 uM after 48 hrs by SRB assay relative to control; conditions: NCI-H460, 48 h, read-out: GI; in short: as §1
# MCF7 = experiment: Growth inhibition of human MCF7 cells at 10 uM after 48 hrs by SRB assay relative to control; conditions: MCF7, 48 h, read-out: GI; in short: as §1
# HCC 2998 = experiment: Growth inhibition of human HCC2998 cells at 10 uM after 48 hrs by SRB assay relative to control; conditions: HCC 2998, 48 h, read-out: GI; in short: as §1
# NCI-H23 = experiment: Growth inhibition of human NCI-H23 cells at 10 uM after 48 hrs by SRB assay relative to control; conditions: NCI-H23, 48 h, read-out: GI; in short: as §1
# NCI-H522 = experiment: Growth inhibition of human NCI-H522 cells at 10 uM after 48 hrs by SRB assay relative to control; conditions: NCI-H522, 48 h, read-out: GI; in short: as §1
# SN12C = experiment: Growth inhibition of human SN12C cells at 10 uM after 48 hrs by SRB assay relative to control; conditions: read-out: GI; in short: as §1
# SNB-19 = experiment: Growth inhibition of human SNB19 cells at 10 uM after 48 hrs by SRB assay relative to control; conditions: SNB-19, 48 h, read-out: GI; in short: as §2
# SR = experiment: Growth inhibition of human SR cells at 10 uM after 48 hrs by SRB assay relative to control; conditions: read-out: GI; in short: as §2
# MDA-MB-435 = experiment: Growth inhibition of human MDA-MB-435 cells at 10 uM after 48 hrs by SRB assay relative to control; conditions: MDA-MB-435, 48 h, read-out: GI; in short: as §1
# A549 = experiment: Growth inhibition of human A549 cells at 10 uM after 48 hrs by SRB assay relative to control; conditions: A549, 48 h, read-out: GI; in short: as §1
# CCRF-CEM = experiment: Growth inhibition of human CCRF-CEM cells at 10 uM after 48 hrs by SRB assay relative to control; conditions: read-out: GI; in short: as §1
# NCI-H226 = experiment: Growth inhibition of human NCI-H226 cells at 10 uM after 48 hrs by SRB assay relative to control; conditions: NCI-H226, 48 h, read-out: GI; in short: as §1
# 786-0 = experiment: Growth inhibition of human 786-0 cells at 10 uM after 48 hrs by SRB assay relative to control; conditions: 786-0, 48 h, read-out: GI; in short: as §1
# OVCAR-8 = experiment: Growth inhibition of human OVCAR8 cells at 10 uM after 48 hrs by SRB assay relative to control; conditions: OVCAR-8, 48 h, read-out: GI; in short: as §1
# MDA-MB-468 = experiment: Growth inhibition of human MDA-MB-468 cells at 10 uM after 48 hrs by SRB assay relative to control; conditions: MDA-MB-468, 48 h, read-out: GI; in short: as §1
# MOLT-4 = experiment: Growth inhibition of human MOLT4 cells at 10 uM after 48 hrs by SRB assay relative to control; conditions: MOLT-4, 48 h, read-out: GI; in short: as §1
# SK-MEL-5 = experiment: Growth inhibition of human SK-MEL-5 cells at 10 uM after 48 hrs by SRB assay relative to control; conditions: SK-MEL-5, 48 h, read-out: GI; in short: as §1
# HOP-62 = experiment: Growth inhibition of human HOP62 cells at 10 uM after 48 hrs by SRB assay relative to control; conditions: HOP-62, 48 h, read-out: GI; in short: as §1
# UACC-62 = experiment: Growth inhibition of human UACC62 cells at 10 uM after 48 hrs by SRB assay relative to control; conditions: UACC-62, 48 h, read-out: GI; in short: as §2
# SW-620 = experiment: Growth inhibition of human SW620 cells at 10 uM after 48 hrs by SRB assay relative to control; conditions: SW-620, 48 h, read-out: GI; in short: as §2
# OVCAR-4 = experiment: Growth inhibition of human OVCAR4 cells at 10 uM after 48 hrs by SRB assay relative to control; conditions: OVCAR-4, 48 h, read-out: GI; in short: as §1
# OVCAR-3 = experiment: Growth inhibition of human OVCAR3 cells at 10 uM after 48 hrs by SRB assay relative to control; conditions: OVCAR-3, 48 h, read-out: GI; in short: as §1
# SK-MEL-28 = experiment: Growth inhibition of human SK-MEL-28 cells at 10 uM after 48 hrs by SRB assay relative to control; conditions: SK-MEL-28, 48 h, read-out: GI; in short: as §1
# DU-145 = experiment: Growth inhibition of human DU145 cells at 10 uM after 48 hrs by SRB assay relative to control; conditions: DU-145, 48 h, read-out: GI; in short: as §1
# KM12 = experiment: Growth inhibition of human KM12 cells at 10 uM after 48 hrs by SRB assay relative to control; conditions: KM12, 48 h, read-out: GI; in short: as §1
Structure (SMILES),inhibition of growth at 10 µM (RXF 393) [%],inhibition of growth at 10 µM (ACHN) [%],inhibition of growth at 10 µM (Malme-3M) [%],inhibition of growth at 10 µM (UACC-257) [%],inhibition of growth at 10 µM (SNB-75) [%],inhibition of growth at 10 µM (Hs-578T) [%],inhibition of growth at 10 µM (HCT-15) [%],inhibition of growth at 10 µM (K562) [%],inhibition of growth at 10 µM (RPMI-8226) [%],inhibition of growth at 10 µM (TK-10) [%],inhibition of growth at 10 µM (NCI-H460) [%],inhibition of growth at 10 µM (MCF7) [%],inhibition of growth at 10 µM (HCC 2998) [%],inhibition of growth at 10 µM (NCI-H23) [%],inhibition of growth at 10 µM (NCI-H522) [%],inhibition of growth at 10 µM (SN12C) [%],inhibition of growth at 10 µM (SNB-19) [%],inhibition of growth at 10 µM (SR) [%],inhibition of growth at 10 µM (MDA-MB-435) [%],inhibition of growth at 10 µM (A549) [%],further results
COc1cc(NC(=O)c2cccc(-c3cc(=O)c4c(O)c(OC)c(OC)cc4o3)c2)cc(OC)c1OC,25,83.7,49,33.9,67.8,104,40.1,45.5,73,25.2,46.2,50.6,34,65.1,58.8,37,50,45.6,34.6,59.5,inhibition of growth at 10 µM (CCRF-CEM): 41.9%; inhibition of growth at 10 µM (NCI-H226): 92.3%; inhibition of growth at 10 µM (786-0): 33.7%; inhibition of growth at 10 µM (OVCAR-8): 76.9%; inhibition of growth at 10 µM (MDA-MB-468): 40.1%; inhibition of growth at 10 µM (MOLT-4): 27.2%; inhibition of growth at 10 µM (SK-MEL-5): 60.8%; inhibition of growth at 10 µM (HOP-62): 88.3%; inhibition of growth at 10 µM (UACC-62): 50.6%; inhibition of growth at 10 µM (SW-620): 26.7%; inhibition of growth at 10 µM (OVCAR-4): 41.4%; inhibition of growth at 10 µM (OVCAR-3): 76.2%; inhibition of growth at 10 µM (SK-MEL-28): 22.6%; inhibition of growth at 10 µM (DU-145): 42.8%; inhibition of growth at 10 µM (KM12): 46.1%
COc1ccc(NC(=O)c2cccc(-c3cc(=O)c4c(O)c(OC)c(OC)cc4o3)c2)cc1,8.01,16.4,19.4,20.8,105,43.9,-7.36,8.23,7.48,-5.09,7.3,6.72,-1.16,8.74,20.6,15.7,38.4,19.2,-5.05,18.7,inhibition of growth at 10 µM (CCRF-CEM): 16%; inhibition of growth at 10 µM (NCI-H226): 8.07%; inhibition of growth at 10 µM (786-0): 57%; inhibition of growth at 10 µM (OVCAR-8): 19.4%; inhibition of growth at 10 µM (MDA-MB-468): 15.7%; inhibition of growth at 10 µM (MOLT-4): -2.73%; inhibition of growth at 10 µM (SK-MEL-5): 8.61%; inhibition of growth at 10 µM (HOP-62): 27.8%; inhibition of growth at 10 µM (UACC-62): 18.9%; inhibition of growth at 10 µM (SW-620): -1.58%; inhibition of growth at 10 µM (OVCAR-4): 2.54%; inhibition of growth at 10 µM (OVCAR-3): 49.4%; inhibition of growth at 10 µM (SK-MEL-28): -4.12%; inhibition of growth at 10 µM (DU-145): 3.06%; inhibition of growth at 10 µM (KM12): -3.03%
COc1cccc(NC(=O)c2cccc(-c3cc(=O)c4c(OC)c(OC)c(OC)cc4o3)c2)c1,52.1,37.5,15.2,7.62,10.2,53.8,45.3,59.7,83,21.2,39.9,12.3,12.2,36.9,53.4,37.7,17.5,58.1,18.8,37.2,inhibition of growth at 10 µM (CCRF-CEM): 59.5%; inhibition of growth at 10 µM (NCI-H226): 36.7%; inhibition of growth at 10 µM (786-0): 31.1%; inhibition of growth at 10 µM (OVCAR-8): 53%; inhibition of growth at 10 µM (MDA-MB-468): 21%; inhibition of growth at 10 µM (MOLT-4): 51.5%; inhibition of growth at 10 µM (SK-MEL-5): 36.1%; inhibition of growth at 10 µM (HOP-62): 40.5%; inhibition of growth at 10 µM (UACC-62): 37.9%; inhibition of growth at 10 µM (SW-620): 10.4%; inhibition of growth at 10 µM (OVCAR-4): 37.4%; inhibition of growth at 10 µM (OVCAR-3): 33.4%; inhibition of growth at 10 µM (SK-MEL-28): 26.6%; inhibition of growth at 10 µM (DU-145): 28.2%; inhibition of growth at 10 µM (KM12): 46.3%
